# Laboratory results from ChEMBL document CHEMBL3758141, “Cytotoxic C20 Diterpenoid Alkaloids from the Australian Endemic Rainforest Plant Anopterus macleayanus” (J Nat Prod, 2015).
# What was measured:
# LNCaP [1] = experiment: Cytotoxicity against human LNCAP cells after 72 hrs by AlamarBlue end point assay; assay type: functional, cell-based
# In short: (§1)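 Cells in phenol-red-free RPMI-1640 at 37 °C, 5% CO2, with 5% FBS (DuCaP 10% FBS). Seeded per well for 24 h: LNCaP 4000, C4-2B 3000, DuCaP 15 000, BPH-1 3000, WPMY-1 2000. Compounds in DMSO were diluted in medium (final DMSO 0.3%). After 72 h, metabolic activity was read by AlamarBlue. Controls were a DMSO equivalent and vinblastine 25 nM.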
# [2] = Cytotoxicity against human C4-2B cells after 72 hrs by AlamarBlue end point assay; assay type: functional, cell-based; details: LNCaP C4-2B; in short: as §1
# [3] = Cytotoxicity against human DuCaP cells after 72 hrs by AlamarBlue end point assay; assay type: functional, cell-based; in short: as §1
# [4] = Cytotoxicity against human BPH1 cells after 72 hrs by AlamarBlue end point assay; assay type: cell-based; details: BPH-1, 72 h; in short: as §1
# [5] = Cytotoxicity against human WPMY-1 cells after 72 hrs by AlamarBlue end point assay; assay type: cell-based; details: WPMY-1, 72 h; in short: as §1
# LNCaP [6] = experiment: Cytotoxicity against human LNCAP cells assessed as decrease in cell confluence measured every 2 hrs for 72 hrs by real-time live-cell imaging analysis relative to DMSO control; assay type: functional, cell-based
# In short: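 LNCaP cells in phenol-red-free RPMI-1640 with 5% FBS were seeded at 4000 per well for 24 h. They were then treated with compounds diluted from DMSO (final DMSO 0.3%). The IncuCyte live-cell imager took images every 2 h for 72 h, and growth was tracked as increasing confluence. Controls were a DMSO equivalent and vinblastine 25 nM.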
# LNCaP [7] = experiment: Selectivity index, ratio of IC50 for human BPH1 cells to IC50 for human LNCAP cells; assay type: functional
# LNCaP [8] = experiment: Selectivity index, ratio of IC50 for human WPMY-1 cells to IC50 for human LNCAP cells; assay type: functional
SMILES,IC50 (LNCaP [1]) [µM],IC50 [2] [µM],IC50 [3] [µM],IC50 [4] [µM],IC50 [5] [µM],Activity (LNCaP [6]),Ratio IC50 (LNCaP [7]),Ratio IC50 (LNCaP [8])
C=C1C[C@@]23[C@H]4[C@H](OC(=O)c5ccccc5)[C@H](OC(=O)/C(C)=C/C)[C@@H]1[C@@H]2C1N(C)C[C@]2(C)C[C@H](O)C[C@@]14[C@]2(O)[C@@H](O)[C@@H]3O (stereo partly drawn),0.0067,0.0052,0.0041,0.0092,0.0049,,,
C=C1C[C@]23C[C@H](O)[C@]4(O)[C@@]5(C)C[C@H](O)C[C@]46C([C@H]2[C@H]1[C@@H](OC(=O)/C(C)=C/C)[C@@H](OC(=O)/C(C)=C/C)[C@H]36)N(C)C5 (stereo partly drawn),0.0272,0.045,0.0869,0.0296,0.0482,,,
C=C1C[C@]23C[C@H](O)[C@]4(O)[C@@]5(C)C[C@H](O)C[C@]46C([C@H]2[C@H]1[C@@H](OC(=O)/C(C)=C/C)[C@@H](OC(=O)c1ccccc1)[C@H]36)N(C)C5 (stereo partly drawn),0.19,0.205,0.153,0.236,0.141,,,
CC[C@]1(O)C[C@@H]2CN(CCc3c([nH]c4ccccc34)[C@@](C(=O)OC)(c3cc4c(cc3OC)N(C)[C@H]3[C@@](O)(C(=O)OC)[C@H](OC(C)=O)[C@]5(CC)C=CCN6CC[C@]43[C@@H]65)C2)C1 [VINBLASTINE],0.0032,0.0024,0.0037,0.0038,0.0042,,,
C=C1C[C@]23C[C@H](OC(C)=O)[C@]4(O)[C@@]5(C)C[C@H](O)C[C@]46C([C@H]2[C@H]1[C@@H](OC(=O)/C(C)=C/C)[C@@H](OC(=O)/C(C)=C/CO)[C@H]36)N(C)C5 (stereo partly drawn),0.0109,0.007,0.0099,0.0114,0.0096,,,
C=C1C[C@]23C[C@H](O)[C@]4(O)[C@@]5(C)C[C@H](O)C[C@]46C([C@H]2[C@H]1[C@@H](OC(=O)/C(C)=C/C)[C@@H](OC(=O)/C(C)=C/CO)[C@H]36)N(C)C5 (stereo partly drawn),0.379,0.34,0.355,0.177,0.329,,,
C=C1C[C@]23C[C@H](OC(C)=O)[C@]4(O)[C@@]5(C)C[C@H](O)C[C@]46C([C@H]2[C@H]1[C@@H](OC(=O)/C(C)=C/C)[C@@H](OC(=O)/C(C)=C/C)[C@H]36)N(C)C5.O=C(O)C(F)(F)F (stereo partly drawn),0.0031,0.0062,0.0087,0.0115,0.0066,Dose-dependent effect,3.7,2.1
C=C1C[C@@]23[C@H]4[C@H](OC(=O)/C(C)=C/CO)[C@H](OC(=O)/C(C)=C/C)[C@@H]1[C@@H]2C1N(C)C[C@]2(C)C[C@H](O)C[C@@]14[C@]2(O)[C@@H](O)[C@@H]3O (stereo partly drawn),0.0726,0.135,0.0707,0.134,0.155,,,
C=C1C[C@@]23[C@H]4[C@H](OC(=O)/C(C)=C/C)[C@H](OC(=O)/C(C)=C/C)[C@@H]1[C@@H]2C1N(C)C[C@]2(C)C[C@H](O)C[C@@]14[C@]2(O)[C@@H](O)[C@@H]3O (stereo partly drawn),0.0508,0.0938,0.0557,0.0643,0.086,,,
